Data on 2 compounds can be found in article PMC4245089 (International Journal of Nanomedicine, 2014).

Values joined by “and” are separate entries in the source; they are usually repeats but may differ in a detail not shown here. Equal entries are not always repeated. “Also recorded” adds a separate entry of the source.

The subject of series [1] is P. berghei-ANKA-infected C57BL/6 mice. Put plainly: Liver and kidney function tests. To be noted: serum. Type of series: in vivo.
Series [2] deals with P. falciparum 3D7 strain (chloroquine sensitive). Put plainly: Growth inhibition of blood-stage P. falciparum 3D7 by microscopy. Type of series: cell-based, Plasmodium falciparum. In a few lines:
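Human RBCs were infected with synchronized 3D7 ring stages and held at 10% hematocrit and 2% parasitemia, with medium changed every 24 h. Ten concentrations were run in duplicate, and stage of action was tested at 2.5 μM. Giemsa smears were read at 48 and 72 h. Percent parasitemia was taken as infected/total RBCs over at least ten fields. Dead parasites were scored by lost membrane, shrinkage or unstained cytoplasm.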

The test system of another series is parasitized erythrocytes. Put plainly: Nanotized curcumin uptake assay by fluorimetry, parasitized erythrocytes. Type of series: cell-based. To be noted: treated (parasitized) cultures, 1 μM.
Series [3] is described as follows: Aqueous dispersibility and storage stability of lyophilized powder. Type of series: physicochemical.
A further series relates to uninfected erythrocytes. The experiment in a line: Nanotized curcumin uptake assay by fluorimetry, uninfected erythrocytes. Particulars: 1 μM. The format is cell-based.
Series [4] deals with Human fibroblast L-929 cells. The experiment in a line: Cell viability assay. The format is cell-based. To be noted: 8.11-129.88 μmol/L; 24, 48 and 72 hours. In a few lines:
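L-929 fibroblasts seeded at 1×10^4 cells/well in DMEM. Exposed to native or nanoparticle test compound at 8.11–129.88 μmol/L for 24, 48 and 72 h. MTT (12 mM) added for 2 h at 37°C. Formazan dissolved in DMSO for 1 h at 37°C in the dark. Absorbance read at 595 nm.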

For series [5] the following is noted: mice, oral.
The next series has as its system P. berghei-ANKA. The experiment in a line: Dose kinetics / antimalarial efficacy in P. berghei-ANKA-infected C57BL/6 mice. Type of series: in vivo, Plasmodium berghei. Particulars: oral, 10 mg/kg body weight. In a few lines: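 C57BL/6 mice were infected intravenously with 2.5×10^6 P. berghei-ANKA parasites. Oral dosing began 24 h post-infection and ran twice weekly for 1 month at 10, 20 and 40 mg/kg body weight. Parasitemia was counted every fourth day, and mean survival days were recorded. Optimum dose was set by Peterson's test and mortality rate. Data are mean ± SEM, n=6.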

Where [6] appears, read: day 6, curcumin forms 20 mg/kg oral biweekly.
Where [7] appears, read: day 15, curcumin forms 20 mg/kg oral biweekly.
Where [8] appears, read: day 21, curcumin forms 20 mg/kg oral biweekly.

In series [1] (setting [6]), `CCN(CC)CCCC(C)Nc1ccnc2cc(Cl)ccc12` (stereo not drawn) [chloroquine] had an ALP of 16.4±2.61 KA units, a Bilirubin of 1.15 ± 0.16 mg/dL, a Creatinine of 2.10 ± 0.24 mg/dL and an SGOT activity of 36.20±0.72 U/L. In series [1] (setting [6]), this compound yielded an SGPT activity of 39.41±4.32 U/L and a Urea of 50.32 ± 2.43 mg/dL. In series [1] (setting [7]), this compound returned an ALP of 10.6±2.31 KA units, a Bilirubin of 1.82 ± 0.18 mg/dL, a Creatinine of 1.60 ± 0.27 mg/dL and an SGOT activity of 33.31±0.61 U/L. In addition, in series [1] (setting [7]), the SGPT activity turned out to be 32.34±3.42 U/L and the Urea came to 40.82 ± 2.51 mg/dL. Besides, in series [1] (setting [8]), the Bilirubin was 0.60 ± 0.24 mg/dL, the Creatinine came out at 1.23 ± 0.17 mg/dL, the SGOT activity is on record as 14.14±0.51 U/L and the SGPT activity was found to be 30.17±3.61 U/L. The same compound came in with a Urea in series [1] (setting [8]) of 33.44 ± 2.56 mg/dL.

Turning to `COc1cc(C=CC(=O)CC(=O)C=Cc2ccc(O)c(OC)c2)ccc1O` [native curcumin, 1,7-bis(4-hydroxy 3-methoxyphenyl)-1,6-heptadiene-3,5-dione], in series [1] (setting [6]), the ALP turned out to be 30.72±2.92 KA units; the Bilirubin is 1.6 mg/dL and 1.60 ± 0.36 mg/dL; the Creatinine was found to be 3.29 ± 0.37 mg/dL; the SGOT activity is reported as 66.43±0.65 U/L. Also, in series [1] (setting [6]), the SGPT activity worked out at 98.34±4.68 U/L and the Urea amounted to 54.24 ± 2.37 mg/dL. In series [1] (setting [7]), this compound registered an ALP of 28.81±2.65 KA units, a Bilirubin of 2.19 ± 0.20 mg/dL, a Creatinine of 2.90 ± 0.46 mg/dL and an SGOT activity of 72.80±0.71 U/L. In series [1] (setting [7]), this compound yielded an SGPT activity of 102.69±5.71 U/L and a Urea of 61.72 ± 2.61 mg/dL. In series [1] (setting [8]), the ALP stood at 36.91±2.67 KA units; the Bilirubin is 2.10 mg/dL and 2.10 ± 0.25 mg/dL; the Creatinine was determined as 2.70 ± 0.51 mg/dL; the SGOT activity was determined as 75.71±0.47 U/L. In series [1] (setting [8]), the SGPT activity stood at 136.31±6.45 U/L and the Urea amounted to 87.46 ± 2.54 mg/dL. For the same compound, in series [2] (Plasmodium falciparum, 3D7, read-out: IC50 for growth inhibition of parasites), the concentration for half-maximal inhibition (IC50) stood at 5 µM. The same compound yielded a parasites eradicated in series [2] (synchronized ring stage culture, 2.5 μM, 72 hours) of 60%. Moreover, in the series with parasitized erythrocytes (first growth cycle, n=3), the “concentration found inside the cells” value was found to be 0.3 µM. Also, the “concentration found inside the cells” value in the series on parasitized erythrocytes (second growth cycle) was determined as 0.25 µM. Further, the “dispersibility / solubility in water” value in series [3] is “only soluble in organic solvents such as dimethyl sulfoxide; also recorded: completely insoluble in water”. The “concentration found inside the cells” value with uninfected erythrocytes (first growth cycle, n=3) came to 0.24 µM. Further, the “concentration found inside the cells” value in the series on uninfected erythrocytes (second growth cycle) came out at 0.1 µM. The “cytotoxicity (growth inhibition of L-929 cells)” value in series [4] is recorded as “marginal cytotoxic effects”. Also, the “time post-feeding until which curcumin was present/detectable in plasma” value in series [5] was found to be 15 h. The “survival (to day)” value with P. berghei-ANKA is listed as 20 days.
